The source of these data is ChEMBL document CHEMBL1144761, “Bioactive polybrominated diphenyl ethers from the marine sponge Dysidea sp” (J Nat Prod, 2008).

Structures are written as SMILES. Activity calls are given as the source filed them. The rule behind the calls is not given here.

The subject of experiment [1] is Streptomyces. Nature of the experiment: Antibacterial activity against Streptomyces 85E assessed as bald phenotype at 20 ug/disk after 30 hrs by hyphae formation inhibition assay. The class given is functional. The settings on record: read-out: IZ. In outline:
(§1)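 Mycelial fragments spread on minimal medium ISP 4 agar to form a lawn; compound-impregnated 6 mm paper disks placed on surface; incubated 30 h at 30 °C. Zone diameter recorded as clear (growth and sporulation inhibited) or bald (substrate hyphae without aerial hyphae); >9 mm counted active. Stocks in DMSO or methanol; solvent negative control, surfactin positive control.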

Experiment [2] has as its system Streptomyces. In words: Antibacterial activity against Streptomyces 85E assessed as bald phenotype at 2.5 ug/disk after 30 hrs by hyphae formation inhibition assay. It is filed as functional. The settings on record: read-out: IZ. In outline:
as §1

Experiment [3] concerns Streptomyces. Nature of the experiment: Antibacterial activity against Streptomyces 85E assessed as bald phenotype at 5 ug/disk after 30 hrs by hyphae formation inhibition assay. It is filed as functional. The following applies: read-out: IZ. In outline:
as §1

The subject of experiment [4] is MCF7. In words: Antiproliferative activity against human MCF7 cells. It is filed as functional, cell-based. In outline: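 MCF-7 cells grown in IMEM with 5% FBS and penicillin/streptomycin at 37 °C, 5% CO2, plated in 96-well plates with compounds in DMSO at five concentrations. After 2 days, glutaraldehyde-fixed, crystal violet-stained, dye solubilised in Triton X-100, A560 minus A405 read. % growth relative to day-0 and DMSO wells; IC50 read graphically from dose–response curve, triplicate.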

The test system of experiment [5] is Streptomyces. Nature of the experiment: Antibacterial activity against Streptomyces 85E assessed as bald phenotype at 10 ug/disk after 30 hrs by hyphae formation inhibition assay. It is filed as functional. The settings on record: read-out: IZ. The method, boiled down: as §1
Experiment [6] relates to Streptomyces. Nature of the experiment: Antibacterial activity against Streptomyces 85E assessed as clear zone at 10 ug/disk after 30 hrs by hyphae formation inhibition assay. The class given is functional. The following applies: read-out: IZ. In outline:
as §1

Experiment [7] has as its system Streptomyces. In words: Antibacterial activity against Streptomyces 85E assessed as clear zone at 20 ug/disk after 30 hrs by hyphae formation inhibition assay. The following applies: read-out: IZ. The class given is functional. The method, boiled down:
as §1

The test system of experiment [8] is MCF7. Nature of the experiment: Cell cycle arrest in human MCF7 cells by accumulation at G1 phase at 10 uM by flow cytometry. The class given is functional, cell-based. In outline: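 MCF-7 cells, 1 × 10^5 per well, held 2 days in serum-free, antibiotic-free, phenol red-free IMEM to induce G1 arrest. Compound or DMSO added 30 min before FBS to 5% final; serum-free wells as negative controls; U0126 50 µM comparator. After 24 h, cells fixed in ice-cold 80% ethanol, propidium iodide stained, phases measured by flow cytometry; n = 3.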
On the technique in general: Flow cytometry measures light scatter and fluorescence of single cells or particles in a stream.

For experiment [9], the system named is Streptomyces. In words: Antibacterial activity against Streptomyces 85E assessed as clear zone at 5 ug/disk after 30 hrs by hyphae formation inhibition assay. It is filed as functional. The settings on record: read-out: IZ. In outline: as §1
Experiment [10] concerns MCF7. In words: Cytotoxicity against human MCF7 cells at >10 uM. It is filed as functional, cell-based.
The test system of experiment [11] is Streptomyces. In words: Antibacterial activity against Streptomyces 85E assessed as clear zone at 2.5 ug/disk after 30 hrs by hyphae formation inhibition assay. The class given is functional. The following applies: read-out: IZ. In outline:
as §1

Regarding `COc1c(O)c(Oc2ccc(Br)cc2Br)c(Br)c(Br)c1Br`, in experiment [1], the zone of inhibition at 20 µg/disc amounted to 12 mm. For the same compound, in experiment [2], the zone of inhibition at 2.5 µg/disc was 10 mm. For the same compound, the zone of inhibition at 5 µg/disc in [3] was 11 mm. For the same compound, it took 8.69 µM to reach half-maximal inhibition in [4] (IC50). In addition, the zone of inhibition at 10 µg/disc in [5] came out at 12 mm.

Consider `Oc1c(Br)c(Br)c(Br)c(Br)c1Oc1ccc(Br)cc1Br`, for which the zone of inhibition at 2.5 µg/disc in [2] came to 12 mm. The zone of inhibition at 10 µg/disc in experiment [6] came to 13 mm. Further, the zone of inhibition at 5 µg/disc in experiment [3] is 12 mm. For the same compound, it took 9.48 µM to reach half-maximal inhibition in experiment [4] (IC50). Further, the zone of inhibition at 20 µg/disc in [7] is 15 mm.

Consider `Oc1c(Oc2ccc(Br)cc2Br)ccc(Br)c1Br`, for which the zone of inhibition at 2.5 µg/disc in experiment [2] turned out to be 10 mm. Besides, in experiment [3], the zone of inhibition at 5 µg/disc is 13 mm. Further, the concentration for half-maximal inhibition (IC50) (usually the point on the concentration scale where inhibition reaches its midpoint) in [4] was found to be 7.23 µM. Further, in [5], the zone of inhibition at 10 µg/disc was found to be 14 mm. For the same compound, in experiment [7], the zone of inhibition at 20 µg/disc amounted to 13 mm.

Consider `Oc1c(Br)cc(Br)c(Br)c1Oc1ccc(Br)cc1Br`, for which the zone of inhibition at 20 µg/disc was found to be 3 mm in experiment [1] and 12 mm in [7]. Further, the zone of inhibition at 2.5 µg/disc in experiment [2] is 13 mm. The zone of inhibition at 10 µg/disc was found to be 12 mm in [6] and 2 mm in [5]. Also, the zone of inhibition at 5 µg/disc in [3] is 15 mm. For the same compound, in experiment [4], half-maximal inhibition (IC50) required 8.73 µM.

Regarding `Oc1c(Br)ccc(Br)c1Oc1ccc(Br)cc1Br`, the zone of inhibition at 2.5 µg/disc in experiment [2] amounted to 10 mm. Besides, in experiment [6], the zone of inhibition at 10 µg/disc stood at 13 mm. In addition, the zone of inhibition at 5 µg/disc in experiment [3] came to 11 mm. In experiment [4], half-maximal inhibition (IC50) was put at 6.89 µM. For the same compound, the zone of inhibition at 20 µg/disc in experiment [7] was 14 mm.

On to `Oc1c(Br)c(Br)cc(Br)c1Oc1ccc(Br)cc1Br`, for which, in experiment [1], the zone of inhibition at 20 µg/disc was 14 mm. In experiment [2], the zone of inhibition at 2.5 µg/disc came out at 10 mm. In addition, in experiment [3], the zone of inhibition at 5 µg/disc came out at 11 mm. The compound also displayed an IC50 in experiment [4] of 7.52 µM. Besides, the zone of inhibition at 10 µg/disc in [5] amounted to 13 mm.

In the case of `Oc1cc(Br)cc(Br)c1Oc1ccc(Br)cc1Br`, the outcome in experiment [8] and in [10] was Active. The zone of inhibition at 5 µg/disc in experiment [9] is 16 mm. Further, in experiment [6], the zone of inhibition at 10 µg/disc stood at 17 mm. In experiment [4], this compound returned an IC50 of 2.84 µM. For the same compound, the zone of inhibition at 2.5 µg/disc in experiment [11] is 13 mm. In addition, the zone of inhibition at 20 µg/disc in [7] came to 20 mm.

`Oc1c(Br)c(Br)cc(Br)c1Oc1ccccc1Br`: the zone of inhibition at 5 µg/disc in [9] stood at 13 mm. In experiment [6], the zone of inhibition at 10 µg/disc came out at 18 mm. Besides, half-maximal inhibition in experiment [4] (IC50) was put at 6.96 µM. In experiment [11], the zone of inhibition at 2.5 µg/disc came to 12 mm. In experiment [7], the zone of inhibition at 20 µg/disc is 20 mm.

For the compound `Oc1c(Br)cc(Br)cc1Oc1ccc(Br)cc1Br`, the zone of inhibition at 2.5 µg/disc in experiment [2] stood at 10 mm. Further, the zone of inhibition at 5 µg/disc in experiment [3] worked out at 12 mm. In addition, the IC50 in experiment [4] is 8.9 µM. Further, the zone of inhibition at 10 µg/disc in [5] stood at 13 mm. The zone of inhibition at 20 µg/disc in experiment [7] stood at 13 mm.
